# High-throughput results from PubChem BioAssay.
# Furin inhibitor: human furin inhibitors, primary screen, biochemical, fluorescence intensity | P09958 | purified furin, fluorogenic substrate cleavage | inhibition, % at 20 µM or 30 µM | 220,000 tested, 0.061% active | AID 463115, 2010; in the data active = inhibition above about 25%
# FXIa inh: human FXIa protease inhibitors, primary screen, biochemical, 1536-well. 220,000 tested, 0.14% active. purified FXIa, Boc-Glu-Ala-Arg-AMC fluorogenic substrate. AID 798, 2007. inhibition, % at 5 µM. Coagulation factor XI (Homo sapiens), P03951;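 active = inhibition of at least 40%; inactive = inhibition below 40%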;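 also: fluorescence of freed AMC excited at 355 nm; 0% = enzyme without compound and 100% = no enzyme blank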
# KLK5 inh: human KLK5 protease inhibitors, primary screen, biochemical, 1536-well; Kallikrein-5 (Homo sapiens), Q9Y337; recombinant hK5, fluorogenic AMC substrate cleavage; inhibition, % at 5 µM; 210,000 tested, 0.59% active; AID 873, 2007;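 active = inhibition of 40% or more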;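 also: 0% = enzyme controls without compound and 100% = no-enzyme blanks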
# thrombin 1536: human alpha-thrombin inhibitors, primary screen, counter-screen for coagulation protease inhibitor project, biochemical, 1536-well, fluorogenic AMC substrate | Prothrombin (Homo sapiens), P00734 | 220,000 tested, 0.26% active | inhibition, % at 5 µM | Boc-VPR-AMC fluorogenic substrate cleavage;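 active = inhibition at or above 40%; inactive = inhibition below 40%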;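 also: 0% = enzyme with no compound and 100% = wells without enzyme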
#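 System – human alpha-thrombin · Medium – pH 7.5 Tris (50 mM) with NaCl 150 mM, Tween 20 0.05% · Compound – single-point dosing at 5 µM, 0.2% DMSO · Incubation – enzyme reaction carried out at room temperature · Technique – fluorescence of released AMC, ex 355 nm, em 460 nm · Read-out basis – % inhibition of thrombin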
# FXIIa inh 1536: human FXIIa protease inhibitors, primary screen, biochemical, 1536-well; Coagulation factor XII (Homo sapiens), P00748; purified FXIIa, Boc-QGR-AMC fluorogenic substrate, 2 h; inhibition, % at 5 µM; 220,000 tested, 0.3% active; AID 800, 2007; in the data active = inhibition above about 40%;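 also: 0% = enzyme with no compound and 100% = blank without enzyme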
# Target sequence (P00748 20-372 limits assumed): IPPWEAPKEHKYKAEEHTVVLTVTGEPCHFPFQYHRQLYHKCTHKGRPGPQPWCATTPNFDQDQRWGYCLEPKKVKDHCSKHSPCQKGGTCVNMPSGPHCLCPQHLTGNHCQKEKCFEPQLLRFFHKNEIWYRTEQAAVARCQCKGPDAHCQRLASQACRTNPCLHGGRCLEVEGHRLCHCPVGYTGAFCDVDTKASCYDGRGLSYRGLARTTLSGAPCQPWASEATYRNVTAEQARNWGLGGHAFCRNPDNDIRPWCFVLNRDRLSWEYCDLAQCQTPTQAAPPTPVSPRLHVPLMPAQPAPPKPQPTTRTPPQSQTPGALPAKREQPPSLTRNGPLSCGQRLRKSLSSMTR
# Target sequence (P00748 373-615 limits assumed): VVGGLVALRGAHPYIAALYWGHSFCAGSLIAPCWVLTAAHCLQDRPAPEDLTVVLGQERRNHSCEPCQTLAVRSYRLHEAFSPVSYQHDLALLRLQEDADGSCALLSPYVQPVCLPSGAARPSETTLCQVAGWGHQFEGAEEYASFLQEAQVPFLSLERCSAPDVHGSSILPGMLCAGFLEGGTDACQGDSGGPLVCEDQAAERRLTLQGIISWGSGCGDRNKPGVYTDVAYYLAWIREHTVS
# Numbers without * were called inactive; x = no result shown. Hits are enriched below; roughly 1.1% of the tested compounds scored in any of these assays.
SMILES,Furin inhibitor,FXIa inh,KLK5 inh,thrombin 1536,FXIIa inh 1536
O=C(Oc1cncc(Cl)c1)c1ccco1,-24,84*,42*,21,61*
Cc1ccc(NC2c3ncccc3C(=O)N2c2ccccc2C)cc1C (stereo not given),-15,-1,47*,5,13
COc1cccc(/C=N/n2c(N)c(S(=O)(=O)c3cccs3)c3nc4ccccc4nc32)c1OC,-16,4,9,18,44*
COc1cc2nc(=S)n3[nH]c(COc4ccccc4C)nc3c2cc1OC,-3,12,45*,17,19
COc1cc2c(cc1OC)C(C)N(C(=O)c1ccc(Br)o1)CC2 (stereo not given),-6,4,2,-8,6
Cc1occc1C(=O)N/N=C/c1ccc(Br)s1,-10,17,49*,28,34
CN(Cc1ccccc1)c1nc2c(c(=O)[nH]c(=O)n2C)n1CCCSc1ncccn1,-6,42*,-17,5,52*
CCCCNC(=O)Cc1coc2ccc3ccccc3c12,-28,1,58*,8,20
COC(=O)c1ccc(NC(=O)CCn2cccc2)cc1,-10,-2,-3,-2,10
Cc1ccc(N2CC(C(=O)N/N=C/c3cccc([N+](=O)[O-])c3)CC2=O)cc1 (stereo not given),-15,5,33,104*,17
COC(=O)c1ccc([N+](=O)[O-])cc1N1C(=O)C2C3CCC(C3)C2C1=O (stereo not given),-21,-2,3,-8,4
O=C(NN=C1CCCC1)c1ccccc1OCc1ccc(Cl)cc1,-2,52*,38,33,28
O=C(Nc1sc2c(c1C(=O)NCC1CCCO1)CCCC2)c1cccs1 (stereo not given),-15,6,54*,21,19
Cc1ccc(S(=O)(=O)N2CCN(C(C(=O)Nc3ccc(F)cc3)c3ccccc3)CC2)cc1 (stereo not given),-8,18,46*,33,11
Cc1cc(C(=O)Cn2ncc(Cl)c(Cl)c2=O)c(C)n1CC(F)(F)F,-12,18,72*,24,31
Cc1nc(C(=O)Nc2ccccc2)sc1C(=O)Nc1ccccc1,-28,1,0,1,10
COCCn1c(=NC(=O)c2cc3ccccc3oc2=O)sc2cc(S(N)(=O)=O)ccc21,-13,6,-11,-2,7
Cc1ccc2oc(NC(=O)N3CCOCC3)cc(=O)c2c1,-16,0,3,-1,80*
CC1(C)CC(=O)C2=C(C1)N(c1ccc(F)cc1)C(=O)CC2c1cccnc1 (stereo not given),-17,-16,28,-9,-7
Cc1ccccc1C(=O)NC(NC(=S)Nc1ccc(S(N)(=O)=O)cc1)C(Cl)(Cl)Cl (stereo not given),0,3,-19,-10,6
CCn1cc(C(=O)NCc2ccccc2OC)c(=O)c2cc(S(=O)(=O)N(C)C)ccc21,-13,-4,0,9,9
O=[N+]([O-])c1cc(Cl)ccc1-c1nc(-c2ccccc2)no1,4,12,75*,34,40
COc1ccc(C(=O)NCC(=O)NCC2COc3ccccc3O2)cc1 (stereo not given),-3,-9,11,-5,-5
COc1ccc(CCN2C(=O)CSC2=Nc2ccc(C(C)C)cc2)cc1OC,-25,12,1,-1,5
CCCOC(=O)c1ccc(Oc2cn[nH]c2-c2ccc(O)cc2O)cc1,-14,4,-9,6,3
SMILES,Furin inhibitor,FXIa inh,KLK5 inh,thrombin 1536,FXIIa inh 1536
c1coc(-c2nc(-c3ccco3)c(-c3ccco3)nc2-c2ccco2)c1,10,25,71*,32,-8
Cc1cc2nc(C)n(CCCNC(=O)Nc3cccc4ccccc34)c2cc1C,-12,23,-9,2,30
O=c1cc(-c2ccc([N+](=O)[O-])cc2)nc2cc(-c3ccc(Cl)cc3)[nH]n12,-10,16,48*,63*,-3
O=C(Oc1ccc2c(=O)c(Oc3ccc4ccccc4c3)coc2c1)c1cccnc1,1,0,-5,-5,3
Cc1ccccc1/C=C1\SC(=S)N(/N=C/c2cc([N+](=O)[O-])ccc2O)C1=O,-20,2,5,56*,13
Fc1ccccc1Cc1noc(CN2CCC(OCc3cccnc3)CC2)n1,-18,-2,-3,-4,2
CC(=O)c1c(NCCc2ccccc2)nc(=S)n(-c2ccccc2)c1C,-7,-6,0,-16,10
O=C(Oc1ccc2ccccc2c1)c1ccco1,-16,4,17,24,29
Cc1cc(N2C(=O)CC(Cc3ccc(Cl)cc3)C2=O)no1 (stereo not given),-23,-3,40*,5,18
Cc1ccc(C(O)(C(=O)NNc2ccc3ccccc3n2)c2ccc(C)cc2)cc1,-16,-17,-75,3,2
Cc1ccc(C)c(Cc2c(C)nc3c(C(=O)N4CCOCC4)cnn3c2C)c1,-34,-11,19,-2,-2
Cc1cc(N2C(=O)CC(Cc3ccccc3)C2=O)no1 (stereo not given),-19,4,-21,-5,-4
O=C(O)c1ccc(NC2=C(Cl)C(=O)c3ccccc3C2=O)cc1,-2,14,81*,23,43*
Cc1ccc(C(=O)N2C(CC(=O)Nc3ccc(Cl)cc3)C(=O)NC3CCCCC32)cc1 (stereo not given),-18,-3,18,50*,11
CCOC(=O)c1cc2sccc2n1CC(=O)N1c2ccccc2CC1C (stereo not given),-23,13,-9,-10,48*
O=C(NC1CCCCCCC1)C1c2ccccc2C(=O)N1Cc1cccs1 (stereo not given),-13,0,-2,1,9
CCS(=O)(=O)Nc1ccc(-c2nc3cccnc3s2)cc1,-82,-10,-19,-9,-8
CC(C)(CO)N=Cc1c(O)[nH]c2ccccc12,-6,4,48*,1,17
COCCn1c(N)c(N(Cc2ccccc2)C(=O)c2oc3ccccc3c2C)c(=O)[nH]c1=O,-32,0,0,6,17
Cc1occc1C(=O)Nc1cc(C(F)(F)F)ccc1Cl,4,15,27,50*,27
Cc1cccc(N2C(=O)CS/C2=N\NC(=O)c2ccc(Br)cc2)c1C,-25,25,57*,23,14
Nc1nnn(CC(=O)N/N=C/c2ccc(Cl)cc2Cl)n1,-24,2,6,5,17
Cc1cc(=O)[nH]c2c1c(C)nn2C1CCCCC1,-23,11,3,-1,34
Cc1ccc(-n2c(C)cc(C(=O)CSc3nncs3)c2C)cc1,-9,7,21,56*,-5
Cc1occc1C(=O)NNC(=O)c1ccccc1Br,0,16,46*,8,21
CC1Cc2ccccc2N1S(=O)(=O)c1cccc(C(=O)NCCCn2ccnc2)c1 (stereo not given),-23,-3,x,-3,7
